Most compounds without a hit are left out; they make up all but 1.3% or so of the library.
RAD54 branch – RAD54 (human) branch migration inhibition. Q92698. RAD54 Holliday junction branch migration, FAM/BHQ fluorescence. inhibition, % at 10.4 µM. hit rate 0.14% among 360,000;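 active = mean normalized replicate activity at least 40 and at least half of replicates scoring 40 or more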;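 note: inhibitors cause a drop in the FAM fluorescence signal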
RAD52 anneal inh – blocks human RAD52 DNA annealing | recombinant RAD52 DNA annealing, FRET fluorescence | hit rate 0.46% among 360,000 | P43351 | inhibition, % at 18.7 µM | AID 651710;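 active = every replicate showing at least 50% inhibition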
PAX8 inh HTS – PAX8 transcriptional activity inhibition; RMG-I TPO-luciferase reporter, SteadyGlo, 24 h; inhibition, % at 12.6 µM; hit rate 1.2% among 360,000; AID 652154;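 active = mean replicate inhibition at least 60% with every replicate also reaching 60%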;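 note: luciferase light reporting Pax8 driven TPO promoter activity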
FN deposition inh – fibronectin deposition inhibition; AH1F fibroblasts, Alexa488-fibronectin deposition fluorescence, overnight; inhibition, % at 12.6 µM; hit rate 0.086% among 350,000;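 active = mean inhibition across replicates of 30% or more, regardless of how many single replicates reach that level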
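Material: AH1F fibroblasts assembling fluorescent fibronectin matrix; amount: 10000 AH1F cells/well; medium: DMEM, 2% serum; reagent: Alexa488-fibronectin, 24 nM final in well; dosing: single compound dose, delivered by pin transfer; incubation: 1 h adhesion, overnight exposure; detection: fluorescence after three HBSS washes, excitation 485 nm, emission 525 nm; measure: fibronectin deposition inhibition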
Large screens that a line does not name were inactive.

CCCCC(=O)NC(c1cccc([N+](=O)[O-])c1)c1ccc2cccnc2c1O (centres undefined)	none
Cc1ccc(-n2c(-c3ccc(Br)cc3)c[n+]3c2CCc2ccc4cccnc4c2-3)cc1	RAD54 branch 88.1 (no result: RAD52 anneal inh, PAX8 inh HTS)
O=C1CC(Sc2nnnn2-c2ccccc2)C(=O)N1c1cccc(Cl)c1 (centres undefined)	none (no result: RAD52 anneal inh, PAX8 inh HTS, FN deposition inh)
CC(C)(C)c1nnc(NC(=O)CCS(=O)(=O)c2ccccc2)s1	PAX8 inh HTS 97
CCC(=O)Oc1ccc2c(C)cc(=O)oc2c1C(=O)c1ccccc1	PAX8 inh HTS 88
COc1ccc([Si](C)(C)[C@@H]2[C@@H](CCn3cc([C@H](O)c4ccccc4)nn3)O[C@]3(C(=O)N(c4ccccc4)c4ccccc43)[C@H]2C)cc1	none (no result: FN deposition inh)
COc1cc(C2C(C#N)=C(N)Oc3cc4c(cc32)OCO4)cc(OC)c1OC (centres undefined)	PAX8 inh HTS 96 (no result: RAD54 branch, FN deposition inh)
Cc1cccc(Cc2nnc(CCC(=O)N(C)CCc3ccccc3)o2)c1	none
O=C(COC(=O)c1ccco1)Nc1cccc(S(=O)(=O)N2CCOCC2)c1	PAX8 inh HTS 91.7
C[C@@H]1CCCCO[C@H](CN(C)Cc2ccc(Cl)c(Cl)c2)[C@@H](C)CN([C@H](C)CO)C(=O)c2cc(NC(=O)Nc3ccccc3)ccc2O1	none
Cc1c(CCOC(=O)c2ccc([N+](=O)[O-])cc2)sc[n+]1CC(=O)c1ccccc1	none (no result: RAD54 branch)
Cc1cccc2sc(NNC(=O)c3ccc(S(=O)(=O)N4CCc5ccccc5C4)cc3)nc12	PAX8 inh HTS 77
CCOC(=O)N1CCN(S(=O)(=O)c2ccc(C(=O)NNc3nc4c(C)cccc4s3)cc2)CC1	PAX8 inh HTS 81
C[C@H](CO)N1C[C@H](C)[C@@H](CN(C)Cc2ccc(C(F)(F)F)cc2)Oc2c(NC(=O)CCCCCC(=O)Nc3ccccc3N)cccc2C1=O	PAX8 inh HTS 69 (no result: RAD54 branch)
O=C1C(SCCO)=C(SCCO)C(=O)c2ccccc21	PAX8 inh HTS 114.1, FN deposition inh 42.9
CC(C)C[C@H](NC(=O)c1nc[nH]c1C(=O)N[C@@H](CCCCNC(=O)OC(C)(C)C)C(=O)OC(C)(C)C)C(=O)OC(C)(C)C	PAX8 inh HTS 102
CC(C)OCCCNC(=O)CN1CCN(Cc2ccc(Cl)cc2)C1=O	none
Cc1cc(NC(=O)C2CC2)n(-c2nc3ccccc3s2)n1	none
C[C@@H]1CCCCO[C@@H](CN(C)Cc2ccc(C(F)(F)F)cc2)[C@@H](C)CN([C@H](C)CO)C(=O)c2cc(NS(=O)(=O)c3ccc(F)cc3)ccc2O1	none
Cc1cccc(NC(=O)CN2CCN(C(=O)C(C)Oc3ccc(C#N)cc3)CC2)c1C (centres undefined)	none
CCOc1ccc(CNC(=O)C2CCN(c3nnc(C)c4c(C)n(-c5ccc(C)cc5)nc34)CC2)cc1	none
C[C@@H]1CCCCO[C@@H](CN(C)Cc2ccc(Cl)c(Cl)c2)[C@@H](C)CN([C@H](C)CO)C(=O)c2cc(NC(=O)Nc3ccccc3)ccc2O1	none
Cc1ccc(NC(=O)C2CC(=O)N/C(=N/N=C/c3ccco3)S2)cc1C (centres undefined)	PAX8 inh HTS 117.7
COc1cc(CN2C[C@@H]3N[C@H](C2)C3c2ccc(-c3cncnc3)cc2)cc(OC)c1 (some centres undefined)	none (no result: RAD54 branch, RAD52 anneal inh)
CCOC(=O)CCC(=O)Nc1ccc(S(=O)(=O)N2CCC(C)CC2)cc1	none (no result: PAX8 inh HTS)
C[C@@H]1CN([C@H](C)CO)C(=O)Cc2cc(NC(=O)CCCCCC(=O)Nc3ccccc3N)ccc2O[C@@H]1CN(C)Cc1ccc(Cl)c(Cl)c1	none (no result: FN deposition inh)
CC(=O)Nc1ccc(Sc2ccc([N+](=O)[O-])o2)cc1	PAX8 inh HTS 114 (no result: FN deposition inh)
O=C(NCC[C@@H]1CC[C@@H](NC(=O)C2CCC2)[C@H](CO)O1)c1ccc(F)cc1	none
CCN1C(=O)C(=O)c2cc(C)ccc21	none
CC1(C)CC(=O)c2sc(NC(=O)CCS(=O)(=O)c3ccccc3)nc2C1	PAX8 inh HTS 109

Assay outcomes deposited in PubChem BioAssay by Broad Institute.
